Measured values as given in ChEMBL document CHEMBL5584325, “Discovery of novel coumarin triazolyl and phenoxyphenyl triazolyl derivatives targeting amyloid beta aggregation-mediated oxidative stress and neuroinflammation for enhanced neuroprotection” (RSC Med Chem, 2024).
Active and inactive are the calls of the source. No cut-off for these calls is given here.

Tests used:
[1] = biological target: T1, Amyloid-beta precursor protein (Homo sapiens, UniProt P05067); experiment: Inhibition of amyloid beta (1 to 42) (unknown origin) aggregation at 100 uM incubated for 48 hrs by ThioflavinT staining based fluorescence assay relative to control
T1 sequence (P05067 whole entry): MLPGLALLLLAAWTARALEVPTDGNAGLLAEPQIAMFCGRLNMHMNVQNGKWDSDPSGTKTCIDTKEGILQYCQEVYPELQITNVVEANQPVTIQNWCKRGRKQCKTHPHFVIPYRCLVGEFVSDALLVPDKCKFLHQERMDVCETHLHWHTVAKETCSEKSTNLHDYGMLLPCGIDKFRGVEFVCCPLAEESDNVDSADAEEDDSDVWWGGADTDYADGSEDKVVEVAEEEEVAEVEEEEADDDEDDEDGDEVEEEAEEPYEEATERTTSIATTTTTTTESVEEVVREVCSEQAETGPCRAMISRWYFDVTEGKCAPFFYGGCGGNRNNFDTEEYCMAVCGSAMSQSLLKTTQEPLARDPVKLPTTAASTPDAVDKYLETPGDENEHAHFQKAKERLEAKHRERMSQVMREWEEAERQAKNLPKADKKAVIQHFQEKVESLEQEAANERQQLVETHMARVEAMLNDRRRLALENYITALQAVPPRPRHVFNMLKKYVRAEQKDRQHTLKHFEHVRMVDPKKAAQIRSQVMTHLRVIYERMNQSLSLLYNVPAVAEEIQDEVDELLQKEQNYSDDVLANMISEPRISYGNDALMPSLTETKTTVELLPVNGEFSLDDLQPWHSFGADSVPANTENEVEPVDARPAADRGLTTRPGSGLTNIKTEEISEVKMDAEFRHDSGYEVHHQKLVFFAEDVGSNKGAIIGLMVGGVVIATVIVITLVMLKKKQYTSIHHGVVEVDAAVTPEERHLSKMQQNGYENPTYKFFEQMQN
In short: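 Compound in DMSO (1 μl of a 1 mM solution) mixed with 9 μl of 25 μM Aβ1–42 in Tris pH 7.4. Incubated 48 h at 37 °C without agitation, then 200 μl of 5 μM ThT added. Fluorescence read at ex 446/em 500 nm; % inhibition vs DMSO control, solvent blank subtracted.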

[2] = biological target: T1, Amyloid-beta precursor protein; experiment: Inhibition of amyloid beta (1 to 42) (unknown origin) aggregation incubated for 48 hrs by ThioflavinT staining based fluorescence assay
[3] = Octanol/water partition coefficient, log P of the compound incubated for 2 hrs under shaking condition by HPLC analysis; assay type: physicochemical
In short: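 Shake-flask log P: 10 mM stock (DMSO, or octanol for highly lipophilic compounds) partitioned between mutually saturated octanol and water at three phase ratios. Shaken 2 h at 25 ± 1 °C, phases separated, each phase quantified by C18 HPLC-UV. Mobile phase 0.1% formic acid:methanol 40:60; log P averaged over the three ratios.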

BV-2 [4] = experiment: Cytotoxicity against mouse BV-2 cells assessed as reduction in cell viability at 40 uM measured after 24 hrs by MTT assay; assay type: toxicity, cell-based; details: bv-2, 24 h
In short: (§1)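 BV-2 microglia grown in DMEM with 10% FBS, HEPES and Glutamax at 37 °C, 5% CO2, seeded overnight at 1 × 10^4 cells/well. Compound alone at 0–200 μM (range extended lower where needed) for 24 h. MTT 2 h at 37 °C, formazan dissolved in DMSO, A570 read. Used to pick non-toxic concentrations.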

BV-2 [5] = experiment: Neuroprotective activity in amyloid beta (1 to 42)-induced cytotoxicity in mouse BV-2 cells assessed as cell viability at 40 uM measured after 24 hrs by MTT assay (reference value: 54.96 +/- 1.12%); assay type: functional; details: read-out: Activity
[6] = Induction of ROS generation in mouse BV-2 cells at 40 uM measured after 24 hrs by DCFH-DA staining based fluorescence assay; assay type: toxicity, cell-based; details: bv-2, 24 h
In short: (§2)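 BV-2 cells seeded overnight at 1 × 10^4/well, compound alone (no Aβ). Cells loaded with 20 μM (final) DCFH-DA for 30 min at 37 °C, washed, then given conditioned medium for 24 h. Fluorescence read at ex […] nm. Expressed as % of control; n = 3 in triplicate, one-way ANOVA with LSD.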

BV-2 [7] = experiment: Neuroprotective activity in amyloid beta (1 to 42)-induced oxidative stress in mouse BV-2 cells assessed as intracellular ROS level at 40 uM measured after 24 hrs by DCFH-DA staining based fluorescence assay (reference value: 150.91 +/- 0.49%); assay type: functional
BV-2 [8] = experiment: Neuroprotective activity in amyloid beta (1 to 42)-induced inflammation in mouse BV-2 cells assessed as IL-1beta mRNA expression at 40 uM measured after 24 hrs by SYBR green staining based qRT-PCR analysis (reference value: 1.53 +/- 0.13%); assay type: functional
BV-2 [9] = experiment: Neuroprotective activity in amyloid beta (1 to 42)-induced inflammation in mouse BV-2 cells assessed as […] in IL-6 mRNA expression at 40 uM measured after 24 hrs by SYBR green staining based qRT-PCR analysis relative to control; assay type: functional
[10] = biological target: T1, Amyloid-beta precursor protein; experiment: Inhibition of amyloid beta (1 to 42) aggregation in mouse BV-2 cells exposed to amyloid-beta (1 to 42) (unknown origin) at 40 uM measured after 24 to 48 hrs by thioflavin T staining based fluorescence assay; assay type: cell-based; details: time 24-48 hrs
SH-SY5Y [11] = experiment: Neuroprotective activity against human SH-SY5Y cells co-cultured with 40 uM compound pretreated BV-2 cells exposed to amyloid beta (1 to 42) assessed as cell viability measured after 24 hrs by MTT assay (reference value: 80.62 +/- 0.86%); assay type: functional; details: read-out: Activity
BV-2 [12] = experiment: Cytotoxicity against mouse BV-2 cells assessed as reduction in cell viability at 10 to 200 uM measured after 24 hrs by MTT assay; assay type: toxicity, cell-based; details: bv-2, 24 h, dose 10-200 µM; in short: as §1
BV-2 [13] = experiment: Cytotoxicity against mouse BV-2 cells assessed as reduction in cell viability at 2.5 uM measured after 24 hrs by MTT assay; assay type: toxicity, cell-based; details: bv-2, 24 h; in short: as §1
BV-2 [14] = experiment: Neuroprotective activity in amyloid beta (1 to 42)-induced cytotoxicity in mouse BV-2 cells assessed as cell viability at 2.5 uM measured after 24 hrs by MTT assay (reference value: 54.96 +/- 1.12%); assay type: functional; details: read-out: Activity
[15] = Induction of ROS generation in mouse BV-2 cells at 2.5 uM measured after 24 hrs by DCFH-DA staining based fluorescence assay; assay type: toxicity, cell-based; details: bv-2, 24 h; in short: as §2
BV-2 [16] = experiment: Neuroprotective activity in amyloid beta (1 to 42)-induced oxidative stress in mouse BV-2 cells assessed as intracellular ROS level at 2.5 uM measured after 24 hrs by DCFH-DA staining based fluorescence assay (reference value: 150.91 +/- 0.49%); assay type: functional
BV-2 [17] = experiment: Neuroprotective activity in amyloid beta (1 to 42)-induced inflammation in mouse BV-2 cells assessed as TNFalpha mRNA expression at 2.5 uM measured after 24 hrs by SYBR green staining based qRT-PCR analysis (reference value: 1.73 +/- 0.22%); assay type: functional
BV-2 [18] = experiment: Neuroprotective activity in amyloid beta (1 to 42)-induced inflammation in mouse BV-2 cells assessed as IL-1beta mRNA expression at 2.5 uM measured after 24 hrs by SYBR green staining based qRT-PCR analysis (reference value: 1.53 +/- 0.13%); assay type: functional
BV-2 [19] = experiment: Neuroprotective activity in amyloid beta (1 to 42)-induced inflammation in mouse BV-2 cells assessed as change in IL-6 mRNA expression at 2.5 uM measured after 24 hrs by SYBR green staining based qRT-PCR analysis; assay type: functional, cell-based
[20] = biological target: T1, Amyloid-beta precursor protein; experiment: Inhibition of amyloid beta (1 to 42) aggregation in mouse BV-2 cells exposed to amyloid-beta (1 to 42) (unknown origin) at 2.5 uM measured after 24 to 48 hrs by thioflavin T staining based fluorescence assay; assay type: cell-based; details: time 24-48 hrs
BV-2 [21] = experiment: Neuroprotective activity in amyloid beta (1 to 42)-induced morphological changes in mouse BV-2 cells assessed as appearance of healthy cells at 2.5 uM; assay type: functional, cell-based
SH-SY5Y [22] = experiment: Neuroprotective activity against human SH-SY5Y cells co-cultured with 2.5 uM compound pretreated BV-2 cells exposed to amyloid beta (1 to 42) assessed as cell viability measured after 24 hrs by MTT assay (reference value: 80.62 +/- 0.86%); assay type: functional; details: read-out: Activity
[23] = biological target: T1, Amyloid-beta precursor protein; experiment: Inhibition of amyloid beta (1 to 42) (unknown origin) aggregation assessed as reduction in amyloid beta fibril formation at 2.5 uM measured after 48 hrs by transmission electron microscopy
[24] = biological target: T1, Amyloid-beta precursor protein; experiment: Inhibition of amyloid beta (1 to 42) (unknown origin) aggregation assessed as appearance of collapsed amyloid beta fibrils at 2.5 uM measured after 48 hrs by transmission electron microscopy
BV-2 [25] = experiment: Cytotoxicity against mouse BV-2 cells assessed as reduction in cell viability at 150 uM measured after 24 hrs by MTT assay; assay type: toxicity, cell-based; details: bv-2, 24 h; in short: as §1
BV-2 [26] = experiment: Neuroprotective activity in amyloid beta (1 to 42)-induced cytotoxicity in mouse BV-2 cells assessed as cell viability at 150 uM measured after 24 hrs by MTT assay (reference value: 54.96 +/- 1.12%); assay type: functional; details: read-out: Activity
BV-2 [27] = experiment: Cytotoxicity against mouse BV-2 cells assessed as reduction in cell viability at 20 uM measured after 24 hrs by MTT assay; assay type: toxicity, cell-based; details: bv-2, 24 h; in short: as §1
BV-2 [28] = experiment: Neuroprotective activity in amyloid beta (1 to 42)-induced cytotoxicity in mouse BV-2 cells assessed as cell viability at 20 uM measured after 24 hrs by MTT assay (reference value: 54.96 +/- 1.12%); assay type: functional; details: read-out: Activity
BV-2 [29] = experiment: Neuroprotective activity in amyloid beta (1 to 42)-induced morphological changes in mouse BV-2 cells at 20 uM; assay type: functional, cell-based
BV-2 [30] = experiment: Neuroprotective activity in amyloid beta (1 to 42)-induced inflammation in mouse BV-2 cells assessed as TNFalpha mRNA expression at 40 uM measured after 24 hrs by SYBR green staining based qRT-PCR analysis (reference value: 1.73 +/- 0.22%); assay type: functional

Row | inhibition [1] | IC50 [2] | logP at 2 h [3] | Compound | also measured
1 | > 50% | – | – | COc1cc(/C=C/C(=O)CC(=O)/C=C/c2ccc(O)c(OC)c2)ccc1O | –
2 | < 50% | – | 1.95 | COc1cc(C(=O)NCc2cn(-c3cc4ccccc4oc3=O)nn2)ccc1O | –
3 | < 50% | – | 2.38 | O=C(OCc1cn(-c2cc3ccccc3oc2=O)nn1)c1ccccc1 | –
4 | > 50% | 69.2 µM | 3.76 | O=C(Cc1ccccc1[N+](=O)[O-])NCc1cn(-c2ccc(Oc3ccccc3)cc2)nn1 | –
5 | > 50% | 0.008 µM | 2.64 | COc1cc(/C=C/C(=O)OCc2cn(-c3cc4ccccc4oc3=O)nn2)ccc1O | Activity (BV-2 [13]): Non-Toxic; viability at 2.5 µM (BV-2 [14]): 71.3%; Activity [15]: Non-Toxic; Activity (BV-2 [16]): 107.04%; Activity (BV-2 [17]): 1.09%; Activity (BV-2 [18]): 0.71%; Activity (BV-2 [19]): inactive; inhibition [20]: Active; Activity (BV-2 [21]): Active; viability at 2.5 µM (SH-SY5Y [22]): 91.5%; inhibition [23]: Active; inhibition [24]: Active
6 | < 50% | – | 2.65 | O=C(OCc1cn(-c2cc3ccccc3oc2=O)nn1)c1ccccc1O | –
7 | < 50% | – | 2.61 | COc1cc(C(=O)OCc2cn(-c3cc4ccccc4oc3=O)nn2)ccc1O | –
8 | < 50% | – | 4.21 | O=C(NCc1cn(-c2ccc(Oc3ccccc3)cc2)nn1)c1ccccc1 | Activity (BV-2 [25]): Non-Toxic; viability at 150 µM (BV-2 [26]): 31.6%
9 | > 50% | 17.7 µM | 2.41 | O=C(Cc1ccccc1[N+](=O)[O-])OCc1cn(-c2cc3ccccc3oc2=O)nn1 | –
10 | < 50% | – | 2.25 | O=C(NCc1cn(-c2cc3ccccc3oc2=O)nn1)c1ccccc1 | –
11 | < 50% | – | 2.65 | COc1cc(/C=C/C(=O)NCc2cn(-c3cc4ccccc4oc3=O)nn2)ccc1O | Activity (BV-2 [4]): Non-Toxic; viability at 40 µM (BV-2 [5]): 75.4%; Activity [6]: Non-Toxic; Activity (BV-2 [7]): 76.83%; Activity (BV-2 [30]): 0.64%; Activity (BV-2 [8]): 0.47%; Activity (BV-2 [9]): inactive; inhibition [10]: Active; viability at 40 µM (SH-SY5Y [11]): 88.3%
12 | > 50% | 4.73 µM | 5.19 | O=C(OCc1cn(-c2ccc(Oc3ccccc3)cc2)nn1)c1ccccc1 | Activity (BV-2 [27]): Non-Toxic; viability at 20 µM (BV-2 [28]): 54.1%

Continued, compound first:

Row | Compound | inhibition [1] | IC50 [2] | logP at 2 h [3] | also measured
13 | O=C(Cc1ccccc1[N+](=O)[O-])NCc1cn(-c2cc3ccccc3oc2=O)nn1 | > 50% | 11.6 µM | 1.9 | –
14 | O=C(Cc1ccccc1[N+](=O)[O-])OCc1cn(-c2ccc(Oc3ccccc3)cc2)nn1 | > 50% | 36.7 µM | 4.29 | –
15 | O=C(NCc1cn(-c2ccc(Oc3ccccc3)cc2)nn1)c1ccccc1O | < 50% | – | – | logP ([3]; 2 h): Not Determined(Insoluble)
16 | COc1cc(/C=C/C(=O)NCc2cn(-c3ccc(Oc4ccccc4)cc3)nn2)ccc1O | > 50% | 0.04 µM | 4.44 | Activity (BV-2 [4]): Non-Toxic; viability at 40 µM (BV-2 [5]): 60.8%; Activity [6]: Non-Toxic; Activity (BV-2 [7]): 137.18%; Activity (BV-2 [8]): 0.05%; Activity (BV-2 [9]): 2.04%; inhibition [10]: Active; viability at 40 µM (SH-SY5Y [11]): 87.2%
17 | COc1cc(C(=O)OCc2cn(-c3ccc(Oc4ccccc4)cc3)nn2)ccc1O | > 50% | 0.003 µM | 4.47 | Activity (BV-2 [12]): Toxic
18 | O=C(OCc1cn(-c2ccc(Oc3ccccc3)cc2)nn1)c1ccccc1O | < 50% | – | 5.18 | –
19 | O=C(NCc1cn(-c2cc3ccccc3oc2=O)nn1)c1ccccc1O | < 50% | – | 2.02 | –
20 | COc1cc(C(=O)NCc2cn(-c3ccc(Oc4ccccc4)cc3)nn2)ccc1O | > 50% | 1.15 µM | 4.26 | Activity (BV-2 [27]): Non-Toxic; viability at 20 µM (BV-2 [28]): 34.5%; Activity (BV-2 [29]): Active
